According to ChEMBL document CHEMBL4765226, “Identification of a Human Toll-Like Receptor (TLR) 8-Specific Agonist and a Functional Pan-TLR Inhibitor in 2-Aminoimidazoles” (J Med Chem, 2016):
Calls of active or inactive are those of the source. The calls are words filed in the database; no cut-off is given here.

Key:
Assay type in all cases: cell-based
Toll-like receptor 5 = Toll-like receptor 5 (Homo sapiens, UniProt O60602); experiment: Agonist activity at human TLR5 stably expressed in HEK293 cells cotransfected with secreted alkaline phosphatase assessed as induction of NFkappaB activation by quanti-blue SEAP reporter gene based spectrophotometric method
Sequence of Toll-like receptor 5 (O60602 whole entry): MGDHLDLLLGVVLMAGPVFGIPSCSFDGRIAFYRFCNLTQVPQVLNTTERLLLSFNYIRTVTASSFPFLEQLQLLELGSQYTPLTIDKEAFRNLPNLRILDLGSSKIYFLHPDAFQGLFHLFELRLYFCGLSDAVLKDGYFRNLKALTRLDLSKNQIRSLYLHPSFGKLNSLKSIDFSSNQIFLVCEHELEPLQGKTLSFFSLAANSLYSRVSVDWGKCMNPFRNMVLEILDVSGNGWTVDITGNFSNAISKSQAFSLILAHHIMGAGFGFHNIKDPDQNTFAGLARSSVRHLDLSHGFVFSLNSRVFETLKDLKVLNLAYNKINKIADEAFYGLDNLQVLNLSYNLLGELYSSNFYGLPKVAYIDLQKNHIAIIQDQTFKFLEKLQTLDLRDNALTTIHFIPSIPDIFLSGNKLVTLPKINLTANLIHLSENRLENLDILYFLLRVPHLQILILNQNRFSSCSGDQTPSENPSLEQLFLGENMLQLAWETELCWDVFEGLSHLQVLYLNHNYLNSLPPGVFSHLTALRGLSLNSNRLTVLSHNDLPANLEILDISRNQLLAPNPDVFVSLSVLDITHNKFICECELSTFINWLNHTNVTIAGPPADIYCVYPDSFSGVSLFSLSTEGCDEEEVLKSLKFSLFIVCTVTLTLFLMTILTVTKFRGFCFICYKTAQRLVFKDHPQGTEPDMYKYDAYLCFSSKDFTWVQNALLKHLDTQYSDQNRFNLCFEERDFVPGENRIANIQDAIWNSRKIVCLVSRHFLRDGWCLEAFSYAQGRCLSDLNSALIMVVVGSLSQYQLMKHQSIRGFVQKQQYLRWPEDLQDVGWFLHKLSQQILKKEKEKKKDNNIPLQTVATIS
Method in brief: (§1)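 HEK293 cells stably co-transfected with the matching human TLR (2, 3, 4, 5, 7, 8 or 9) and NF-κB/AP-1-driven secreted alkaline phosphatase were kept in selection medium. About 10^5 cells/ml were incubated with graded concentrations of stimulus. sAP was read at 620 nm with a chromogen in detection medium. EC50 came from four-parameter logistic fits on quadruplicates.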

[1] = target: T1, Toll-like receptor 7 (Homo sapiens) (UniProt Q9NYK1); experiment: Agonist activity at human TLR7 stably expressed in HEK293 cells cotransfected with secreted alkaline phosphatase assessed as induction of NFkappaB activation by quanti-blue SEAP reporter gene based spectrophotometric method; method in brief: as §1
T1 sequence (whole entry): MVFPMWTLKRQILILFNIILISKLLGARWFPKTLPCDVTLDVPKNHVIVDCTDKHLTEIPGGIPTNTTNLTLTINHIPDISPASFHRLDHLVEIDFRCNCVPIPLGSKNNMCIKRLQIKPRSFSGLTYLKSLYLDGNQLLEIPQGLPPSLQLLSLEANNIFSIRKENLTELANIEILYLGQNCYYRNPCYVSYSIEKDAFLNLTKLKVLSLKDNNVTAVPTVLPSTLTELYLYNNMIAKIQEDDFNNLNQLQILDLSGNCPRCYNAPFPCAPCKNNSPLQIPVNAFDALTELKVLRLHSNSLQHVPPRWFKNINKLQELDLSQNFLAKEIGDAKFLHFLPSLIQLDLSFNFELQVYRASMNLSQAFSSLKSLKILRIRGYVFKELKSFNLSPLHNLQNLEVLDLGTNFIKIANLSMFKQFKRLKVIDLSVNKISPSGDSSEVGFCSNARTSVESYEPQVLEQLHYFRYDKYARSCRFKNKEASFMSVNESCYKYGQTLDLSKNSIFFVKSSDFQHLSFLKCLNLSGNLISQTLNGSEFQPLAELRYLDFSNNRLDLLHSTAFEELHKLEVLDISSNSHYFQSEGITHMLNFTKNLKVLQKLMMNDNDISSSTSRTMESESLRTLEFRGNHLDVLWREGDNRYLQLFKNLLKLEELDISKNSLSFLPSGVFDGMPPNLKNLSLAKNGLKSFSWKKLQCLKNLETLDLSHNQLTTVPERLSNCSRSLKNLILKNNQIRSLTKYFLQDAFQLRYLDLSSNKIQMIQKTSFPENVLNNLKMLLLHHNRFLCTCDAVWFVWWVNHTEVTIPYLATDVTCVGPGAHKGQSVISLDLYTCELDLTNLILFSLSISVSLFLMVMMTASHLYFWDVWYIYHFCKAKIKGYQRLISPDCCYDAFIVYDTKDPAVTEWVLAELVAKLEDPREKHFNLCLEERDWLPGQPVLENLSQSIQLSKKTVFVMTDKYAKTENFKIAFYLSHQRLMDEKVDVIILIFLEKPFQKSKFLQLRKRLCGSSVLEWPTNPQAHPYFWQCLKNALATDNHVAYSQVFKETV

Toll-like receptor 2 = Toll-like receptor 2 (Homo sapiens, UniProt O60603); experiment: Agonist activity at human TLR2 stably expressed in HEK293 cells cotransfected with secreted alkaline phosphatase assessed as induction of NFkappaB activation by quanti-blue SEAP reporter gene based spectrophotometric method; method in brief: as §1
Sequence of Toll-like receptor 2 (O60603 whole entry): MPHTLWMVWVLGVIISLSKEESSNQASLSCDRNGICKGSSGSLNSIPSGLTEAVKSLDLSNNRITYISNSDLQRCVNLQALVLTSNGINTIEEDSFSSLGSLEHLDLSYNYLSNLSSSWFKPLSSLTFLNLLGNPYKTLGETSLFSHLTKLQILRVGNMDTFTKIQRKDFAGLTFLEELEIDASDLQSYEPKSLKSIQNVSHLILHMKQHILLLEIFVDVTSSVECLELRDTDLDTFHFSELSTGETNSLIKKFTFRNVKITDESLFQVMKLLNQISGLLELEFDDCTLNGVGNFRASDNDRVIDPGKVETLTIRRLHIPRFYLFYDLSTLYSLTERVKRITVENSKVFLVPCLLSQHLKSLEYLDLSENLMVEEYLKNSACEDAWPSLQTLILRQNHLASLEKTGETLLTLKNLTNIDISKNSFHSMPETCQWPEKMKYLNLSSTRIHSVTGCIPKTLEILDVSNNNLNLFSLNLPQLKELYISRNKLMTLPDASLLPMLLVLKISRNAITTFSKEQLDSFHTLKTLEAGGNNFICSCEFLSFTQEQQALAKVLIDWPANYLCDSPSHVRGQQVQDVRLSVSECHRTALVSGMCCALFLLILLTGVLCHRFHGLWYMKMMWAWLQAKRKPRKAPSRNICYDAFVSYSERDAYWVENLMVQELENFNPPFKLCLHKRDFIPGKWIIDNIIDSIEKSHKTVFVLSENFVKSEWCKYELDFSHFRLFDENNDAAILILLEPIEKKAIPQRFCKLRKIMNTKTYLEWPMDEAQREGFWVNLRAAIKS

[2] = target: Toll-like receptor 3 (Homo sapiens) (UniProt O15455); experiment: Agonist activity at human TLR3 stably expressed in HEK293 cells cotransfected with secreted alkaline phosphatase assessed as induction of NFkappaB activation by quanti-blue SEAP reporter gene based spectrophotometric method; method in brief: as §1
Sequence of Toll-like receptor 3 (Homo sapiens) (O15455 whole entry): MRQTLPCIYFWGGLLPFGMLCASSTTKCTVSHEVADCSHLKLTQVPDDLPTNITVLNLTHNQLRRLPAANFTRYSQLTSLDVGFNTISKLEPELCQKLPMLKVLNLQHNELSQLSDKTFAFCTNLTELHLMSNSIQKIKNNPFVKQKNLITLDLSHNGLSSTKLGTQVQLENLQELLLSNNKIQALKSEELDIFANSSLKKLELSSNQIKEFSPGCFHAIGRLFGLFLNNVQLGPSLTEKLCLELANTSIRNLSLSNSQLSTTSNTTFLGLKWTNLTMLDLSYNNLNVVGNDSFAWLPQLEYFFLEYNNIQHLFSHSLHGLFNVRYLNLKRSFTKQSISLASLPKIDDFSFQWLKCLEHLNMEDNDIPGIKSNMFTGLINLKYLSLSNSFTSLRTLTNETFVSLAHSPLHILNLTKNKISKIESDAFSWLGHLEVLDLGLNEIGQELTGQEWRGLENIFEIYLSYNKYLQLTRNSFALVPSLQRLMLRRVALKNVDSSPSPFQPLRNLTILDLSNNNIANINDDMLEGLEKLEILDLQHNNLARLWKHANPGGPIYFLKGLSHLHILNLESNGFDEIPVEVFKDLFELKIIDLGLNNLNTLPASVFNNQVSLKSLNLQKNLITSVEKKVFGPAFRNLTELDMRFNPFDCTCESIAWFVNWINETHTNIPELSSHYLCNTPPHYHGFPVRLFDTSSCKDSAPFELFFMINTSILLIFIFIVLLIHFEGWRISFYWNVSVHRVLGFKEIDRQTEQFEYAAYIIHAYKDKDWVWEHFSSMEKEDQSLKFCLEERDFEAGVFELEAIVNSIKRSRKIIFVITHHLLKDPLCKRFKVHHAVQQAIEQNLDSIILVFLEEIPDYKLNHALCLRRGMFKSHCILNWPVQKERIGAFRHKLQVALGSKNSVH

[3] = target: T2, Toll-like receptor 8 (Homo sapiens) (UniProt Q9NR97); experiment: Agonist activity at human TLR8 stably expressed in HEK293 cells cotransfected with secreted alkaline phosphatase assessed as induction of NFkappaB activation by measuring maximal response by quanti-blue SEAP reporter gene-based spectrophotometric method; conditions: filed as agonist
T2 sequence (whole entry): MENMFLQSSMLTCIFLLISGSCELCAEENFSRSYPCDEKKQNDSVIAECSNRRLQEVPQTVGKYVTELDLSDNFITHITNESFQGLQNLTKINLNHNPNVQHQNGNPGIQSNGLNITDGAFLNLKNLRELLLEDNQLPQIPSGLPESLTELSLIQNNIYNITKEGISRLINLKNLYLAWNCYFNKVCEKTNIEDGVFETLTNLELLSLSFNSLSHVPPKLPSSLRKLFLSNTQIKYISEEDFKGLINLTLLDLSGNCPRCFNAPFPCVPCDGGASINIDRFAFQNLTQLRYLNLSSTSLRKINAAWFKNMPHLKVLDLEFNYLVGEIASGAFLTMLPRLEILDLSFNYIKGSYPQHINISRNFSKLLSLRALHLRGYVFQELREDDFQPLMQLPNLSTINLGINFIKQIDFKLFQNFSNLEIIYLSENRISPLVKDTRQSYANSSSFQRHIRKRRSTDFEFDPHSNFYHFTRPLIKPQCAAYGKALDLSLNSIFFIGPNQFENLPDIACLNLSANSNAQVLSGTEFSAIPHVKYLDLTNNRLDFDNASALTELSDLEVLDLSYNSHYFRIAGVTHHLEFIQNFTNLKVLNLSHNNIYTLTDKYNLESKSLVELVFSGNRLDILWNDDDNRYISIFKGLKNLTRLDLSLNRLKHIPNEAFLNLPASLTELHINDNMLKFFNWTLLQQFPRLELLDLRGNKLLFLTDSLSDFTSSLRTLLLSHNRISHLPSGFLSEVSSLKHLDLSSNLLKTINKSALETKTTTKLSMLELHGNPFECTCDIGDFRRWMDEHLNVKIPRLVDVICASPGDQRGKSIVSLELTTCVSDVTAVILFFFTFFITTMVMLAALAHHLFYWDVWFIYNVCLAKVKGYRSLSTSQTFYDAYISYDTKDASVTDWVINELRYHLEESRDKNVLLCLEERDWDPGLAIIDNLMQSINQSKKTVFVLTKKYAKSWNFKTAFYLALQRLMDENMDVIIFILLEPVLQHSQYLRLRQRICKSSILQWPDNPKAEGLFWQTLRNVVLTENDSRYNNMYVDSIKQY
Method in brief: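 TLR8/sAP HEK293 reporter cells, about 10^5 cells/ml, were exposed to graded ligand concentrations, and sAP was read at 620 nm with a chromogenic detection medium. Maximal response was compared across the dose-response curve, with area under the curve also reported. Quadruplicate samples were used.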

Toll-like receptor 4 = Toll-like receptor 4 (Homo sapiens, UniProt O00206); experiment: Agonist activity at human TLR4 stably expressed in HEK293 cells cotransfected with secreted alkaline phosphatase assessed as induction of NFkappaB activation by quanti-blue SEAP reporter gene based spectrophotometric method; method in brief: as §1
Sequence of Toll-like receptor 4 (O00206 whole entry): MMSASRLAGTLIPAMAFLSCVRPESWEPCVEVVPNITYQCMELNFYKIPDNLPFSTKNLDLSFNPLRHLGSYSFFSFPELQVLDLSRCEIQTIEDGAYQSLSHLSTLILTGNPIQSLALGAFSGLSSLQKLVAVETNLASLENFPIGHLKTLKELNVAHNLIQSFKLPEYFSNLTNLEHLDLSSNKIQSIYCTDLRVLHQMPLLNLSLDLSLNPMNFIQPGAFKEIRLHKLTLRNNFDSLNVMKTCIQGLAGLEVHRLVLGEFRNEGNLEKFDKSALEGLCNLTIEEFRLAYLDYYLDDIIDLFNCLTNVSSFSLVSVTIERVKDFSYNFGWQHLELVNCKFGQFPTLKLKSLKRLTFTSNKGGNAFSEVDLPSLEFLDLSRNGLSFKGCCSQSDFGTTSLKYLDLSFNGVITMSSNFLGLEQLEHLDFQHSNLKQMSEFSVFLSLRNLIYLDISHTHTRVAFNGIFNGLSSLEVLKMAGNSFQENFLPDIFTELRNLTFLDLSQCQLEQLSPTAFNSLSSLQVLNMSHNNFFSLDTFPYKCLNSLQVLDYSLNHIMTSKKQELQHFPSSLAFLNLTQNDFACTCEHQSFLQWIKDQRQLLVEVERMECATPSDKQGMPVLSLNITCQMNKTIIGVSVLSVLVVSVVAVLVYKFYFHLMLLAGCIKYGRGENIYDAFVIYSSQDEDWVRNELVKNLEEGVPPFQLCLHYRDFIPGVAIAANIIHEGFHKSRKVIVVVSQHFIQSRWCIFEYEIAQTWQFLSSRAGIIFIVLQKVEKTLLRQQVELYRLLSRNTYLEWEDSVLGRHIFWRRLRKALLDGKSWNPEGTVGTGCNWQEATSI

SMILES | Activity (Toll-like receptor 5) | Activity [1] | Activity (Toll-like receptor 2) | Activity [2] | RUmax [3] | Activity (Toll-like receptor 4)
CCCCCn1cc(-c2cccc(Cl)c2)nc1N | inactive | inactive | inactive | inactive | 0.9 | inactive
CCCCCn1cc(-c2ccc(C(F)(F)F)cc2)nc1N | inactive | inactive | inactive | inactive | 0.8 | inactive
CCCCCn1cc(-c2ccccc2C)nc1N | inactive | inactive | inactive | inactive | 1.4 | inactive
CCCCCn1cc(-c2ccccc2OC)nc1N | inactive | inactive | inactive | inactive | 1.6 | inactive
CCCCCn1cc(-c2ccc(Cl)cc2)nc1N | inactive | inactive | inactive | inactive | 0.5 | inactive
CCCCCn1cc(-c2c(C)noc2C)nc1N | inactive | inactive | inactive | inactive | 0.7 | inactive
CCCCCn1cc(-c2ccccc2C(=O)OC)nc1N | inactive | inactive | inactive | inactive | 1.2 | inactive
CCCCCn1cc(-c2ccc(OC)cc2C)nc1N | inactive | inactive | inactive | inactive | 0.9 | inactive
CCCCCn1cc(-c2ccc(C(N)=O)cc2)nc1N | inactive | inactive | inactive | inactive | 0.8 | inactive
CCCCCn1cc(-c2ccccc2)nc1N | inactive | inactive | inactive | inactive | 2 | inactive
CCCCCn1cc(Cc2ccccc2)nc1N | inactive | inactive | inactive | inactive | 1 | inactive
CCCCCn1cc(-c2ccccc2Cl)nc1N | inactive | inactive | inactive | inactive | 1 | inactive
